Assay results taken from ChEMBL document CHEMBL4715860 (J Med Chem, 2020).
Activity calls are given as the source filed them. The calls are words filed in the database; no cut-off is given here.

How the values were obtained:
[1] = target: PI3-kinase p110-alpha/p85-alpha (Homo sapiens, UniProt P42336); experiment: Inhibition of alexa fluor 647-labeled kinase tracer 314 binding to recombinant human N-terminal His-tagged p110alpha/p85alpha expressed in baculovirus expression system measured after 60 mins by LanthaScreen TR-FRET assay relative to control
[2] = target: Serine/threonine-protein kinase mTOR (Homo sapiens, UniProt P42345); experiment: Inhibition of alexa fluor 647-labeled kinase tracer 314 binding to recombinant human N-terminal GST-tagged mTOR (1360 to 2549 residues) expressed in baculovirus expression system measured after 60 mins by TR-FRET based LanthaScreen Eu kinase binding assay
[3] = Substrate activity at human P-glycoprotein stably expressed in MDCK cells at 1 uM measured after 5 to 20 mins by UPLC-MS/MS analysis; assay type: ADME, cell-based; conditions: time 5-20 min
Outline: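 CRISPR canine-MDR1-knockout MDCKII cells stably expressing human MDR1, with the knockout parent line as control. Cells grown 5 days on TransWell filters and preincubated in HBSS 30 min at 37 °C. Compound at 1 μM added apical or basolateral. Receiver sampled at 5, 10 and 20 min; UPLC-MS/MS.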

[4] = Inhibition of mTORC1 in human A2058 cells assessed as reduction in RPS6 phosphorylation at S235/236 residue incubated for 1 hrs by Western blot analysis; assay type: cell-based; conditions: A2058, 1 h
Outline: (§1)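 A2058 cells grown 24 h at 37 °C, then exposed to inhibitor or DMSO for 1 h. Cells were PFA-fixed and stained for pPKB Ser473 or pS6 Ser235/236 by in-cell western with IR-dye secondary antibodies. Signal normalized to tubulin and to DMSO. IC50 from a 7-point (triplicate) or 11-point (duplicate) 1:2 series.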

[5] = Inhibition of mTOR2 in human A2058 cells assessed as reduction in PKB/Akt phosphorylation at Ser473 incubated for 1 hr by Western blot analysis; assay type: cell-based; conditions: A2058, 1 h; outline: as §1
[6] = AUC (0 to 8 hrs) in male Sprague-Dawley rat plasma at 5 mg/kg, po; assay type: ADME, organism-based; set-up: time < 8 hr, route oral, dose 5 mg/kg
Outline: (§2)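 Male Sprague Dawley rats, single oral dose of 5 mg/kg. Plasma and brain concentrations measured over 8 h, n = 3, mean ± SEM; AUC0−8 computed from the time course.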

[7] = AUC (0 to 8 hrs) in male Sprague-Dawley rat brain at 5 mg/kg, po; assay type: ADME, organism-based; set-up: time < 8 hr, route oral, dose 5 mg/kg; conditions: in vivo; outline: as §2
[8] = AUC (0 to 8 hrs) in C57BL/6J mouse brain at 25 mg/kg, po administered as single dose by mass spectrometry based UHPLC analysis; assay type: ADME, organism-based; set-up: time < 8 hr, route oral, dose 25 mg/kg
Outline: (§3)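 One oral dose of 25 mg/kg to female C57BL/6J mice. Plasma and brain concentrations followed over time, n = 3 per time point (mean).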

[9] = Cmax in C57BL/6J mouse plasma at 25 mg/kg, po administered as single dose by mass spectrometry based UHPLC analysis; assay type: ADME, organism-based; set-up: route oral, dose 25 mg/kg; outline: as §3
[10] = Elimination half life in C57BL/6J mouse brain at 25 mg/kg, po administered as single dose by mass spectrometry based UHPLC analysis; assay type: ADME, organism-based; conditions: read-out: beta t1/2 (converted); outline: as §3
[11] = Clearance in C57BL/6J mouse plasma at 25 mg/kg, po administered as single dose by mass spectrometry based UHPLC analysis; assay type: ADME, organism-based; outline: as §3
[12] = test system: Mus musculus; experiment: In vivo inhibition of PI3Kalpha in C57BL/6J mouse assessed as increase in plasma glucose concentration at 25 mg/kg, po measured after 8 hrs by glucoseoxidase-peroxide coupled colorimetric assay; assay type: functional, organism-based
Outline: (§4)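 Female C57BL/6J mice given one oral dose (25 mg/kg); plasma insulin and glucose monitored over time, mean ± SEM.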

[13] = Tmax in C57BL/6J mouse plasma at 25 mg/kg, po administered as single dose by mass spectrometry based UHPLC analysis; assay type: ADME, organism-based
Outline: (§5)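 Female C57BL/6J mice given a single oral dose of 25 mg/kg. Plasma and brain levels followed over time (n = 3 per time point, mean). Tmax is the time of maximal concentration.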

[14] = Cmax in C57BL/6J mouse brain at 25 mg/kg, po administered as single dose by mass spectrometry based UHPLC analysis; assay type: ADME, organism-based; set-up: route oral, dose 25 mg/kg; outline: as §3
[15] = AUC (0 to 8 hrs) in C57BL/6J mouse plasma at 25 mg/kg, po administered as single dose by mass spectrometry based UHPLC analysis; assay type: ADME, organism-based; set-up: time < 8 hr, route oral, dose 25 mg/kg; outline: as §3
[16] = test system: Mus musculus; experiment: In vivo inhibition of PI3Kalpha C57BL/6J mouse assessed as increase in plasma insulin concentration at 25 mg/kg, po measured after 8 hrs by ELISA; assay type: functional, organism-based; outline: as §4
[17] = Elimination half life in C57BL/6J mouse plasma at 25 mg/kg, po administered as single dose by mass spectrometry based UHPLC analysis; assay type: ADME, organism-based; conditions: read-out: beta t1/2 (converted); outline: as §3
[18] = Tmax in C57BL/6J mouse brain at 25 mg/kg, po administered as single dose by mass spectrometry based UHPLC analysis; assay type: ADME, organism-based; outline: as §5
[19] = Metabolic stability in CD1 mouse hepatocytes assessed as half-life at 5 uM incubated for 3 hrs by LC-MS analysis; assay type: ADME, cell-based, Hepatocyte
Outline: (§6)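 Cryopreserved primary hepatocytes in suspension from CD-1 mouse, Sprague-Dawley rat, Beagle dog and human. Compound at 5 μM final (from 10 mM DMSO stock). Samples taken at 0, 15, 60, 90 and 180 min and quenched with ACN plus internal standard. Parent quantified by LC-MS. Hepatocyte-free medium incubations served as negative control; 7-ethoxycoumarin as positive control. Duplicate; CLint per 10^6 cells and t1/2.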

[20] = Metabolic stability in Beagle dog hepatocytes assessed as half-life at 5 uM incubated for 3 hrs by LC-MS analysis; assay type: ADME, cell-based, Canis lupus familiaris, Hepatocyte; outline: as §6
[21] = Metabolic stability in Sprague-Dawley rat hepatocytes assessed as half-life at 5 uM incubated for 3 hrs by LC-MS analysis; assay type: ADME, cell-based, Hepatocyte; outline: as §6
[22] = Metabolic stability in human hepatocytes assessed as half-life at 5 uM incubated for 3 hrs by LC-MS analysis; assay type: ADME, cell-based, Hepatocyte
Outline: as §6, with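 “stock).” for “stock). Samples taken at 0, 15, 60, 90 and 180 min and quenched with ACN plus internal standard.”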

Sequence of PI3-kinase p110-alpha/p85-alpha (P27986 whole entry, the tested form may be a part): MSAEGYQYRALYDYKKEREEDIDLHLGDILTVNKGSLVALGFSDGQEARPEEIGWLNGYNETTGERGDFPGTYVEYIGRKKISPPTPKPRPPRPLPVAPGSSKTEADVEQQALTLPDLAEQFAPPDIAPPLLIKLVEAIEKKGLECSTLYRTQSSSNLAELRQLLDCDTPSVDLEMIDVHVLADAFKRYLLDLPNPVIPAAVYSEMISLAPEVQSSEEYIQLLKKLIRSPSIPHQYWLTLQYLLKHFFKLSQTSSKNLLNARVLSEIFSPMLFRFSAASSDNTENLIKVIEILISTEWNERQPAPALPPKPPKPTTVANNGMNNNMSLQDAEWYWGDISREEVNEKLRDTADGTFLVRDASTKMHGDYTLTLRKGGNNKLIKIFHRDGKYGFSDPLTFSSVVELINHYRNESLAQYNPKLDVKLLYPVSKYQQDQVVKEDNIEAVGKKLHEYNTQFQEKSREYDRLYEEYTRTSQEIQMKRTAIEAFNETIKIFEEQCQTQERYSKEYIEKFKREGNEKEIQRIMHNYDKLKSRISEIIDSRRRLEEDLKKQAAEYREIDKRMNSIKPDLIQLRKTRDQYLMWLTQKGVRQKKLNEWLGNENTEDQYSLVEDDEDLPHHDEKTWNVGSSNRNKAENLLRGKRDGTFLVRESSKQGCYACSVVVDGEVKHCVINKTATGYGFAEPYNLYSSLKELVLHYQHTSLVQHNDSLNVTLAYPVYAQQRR
Sequence of PI3-kinase p110-alpha/p85-alpha (P42336 whole entry, the tested form may be a part): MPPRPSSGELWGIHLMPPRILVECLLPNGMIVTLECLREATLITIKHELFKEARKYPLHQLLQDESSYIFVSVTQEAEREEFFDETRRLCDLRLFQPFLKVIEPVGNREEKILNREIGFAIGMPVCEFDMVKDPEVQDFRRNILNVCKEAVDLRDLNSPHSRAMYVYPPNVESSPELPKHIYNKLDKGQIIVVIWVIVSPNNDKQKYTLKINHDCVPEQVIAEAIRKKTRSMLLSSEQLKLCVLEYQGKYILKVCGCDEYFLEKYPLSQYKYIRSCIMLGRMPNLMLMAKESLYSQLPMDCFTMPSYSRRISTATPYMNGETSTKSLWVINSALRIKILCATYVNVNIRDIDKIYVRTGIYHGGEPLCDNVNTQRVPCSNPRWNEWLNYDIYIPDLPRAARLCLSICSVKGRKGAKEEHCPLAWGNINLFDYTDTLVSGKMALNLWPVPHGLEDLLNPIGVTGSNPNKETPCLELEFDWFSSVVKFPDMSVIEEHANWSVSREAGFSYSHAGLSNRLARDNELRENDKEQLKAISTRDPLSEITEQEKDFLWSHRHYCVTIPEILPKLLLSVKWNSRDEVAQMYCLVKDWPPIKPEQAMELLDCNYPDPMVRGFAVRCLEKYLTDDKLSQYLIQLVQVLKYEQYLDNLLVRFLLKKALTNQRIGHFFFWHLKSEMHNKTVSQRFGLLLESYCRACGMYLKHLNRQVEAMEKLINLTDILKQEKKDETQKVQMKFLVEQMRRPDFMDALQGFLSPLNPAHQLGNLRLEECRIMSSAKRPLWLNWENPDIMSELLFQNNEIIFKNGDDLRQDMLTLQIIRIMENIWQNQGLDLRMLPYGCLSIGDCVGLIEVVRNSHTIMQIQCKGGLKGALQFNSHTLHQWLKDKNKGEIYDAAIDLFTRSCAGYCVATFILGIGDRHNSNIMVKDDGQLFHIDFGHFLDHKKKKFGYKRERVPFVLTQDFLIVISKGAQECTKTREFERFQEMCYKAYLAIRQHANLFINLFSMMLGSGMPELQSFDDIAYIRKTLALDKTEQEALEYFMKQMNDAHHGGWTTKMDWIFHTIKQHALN

Row | SMILES | Ki [1] [nM] | Ki [2] [nM] | IC50 [4] [nM] | IC50 [5] [nM] | further results
1 | C[C@@H]1COCCN1c1nc(-c2cnc(N)cn2)nc2c1C[C@@H]1COCCN21 |  |  |  |  | AUC(0-t) at 8 h [6]: > 5500 ng·h/mL; AUC [7]: < 110 ng·h/g
2 | CNC(=O)c1cccc(-c2ccc3c(N4CCOC[C@@H]4C)nc(N4CCOC[C@@H]4C)nc3n2)c1 [VISTUSERTIB] |  |  |  |  | AUC(0-t) at 8 h [8]: 1340 ng·h/mL; Cmax [9]: 7190 ng/mL; half-life [10]: 516 min; CL/F [11]: 11 mL/min/kg; inhibition [12]: inactive; Tmax [13]: 30 min; Cmax [14]: 286 ng/mL; AUC(0-t) at 8 h [15]: 33700 ng·h/mL; inhibition [16]: inactive; half-life [17]: 450 min; Tmax [18]: 30 min
3 | C[C@@H]1CN(c2nc(-c3cnc(N)cc3C(F)F)nc(N3CCOC[C@H]3C)n2)C[C@H](C)O1 | > 1000 | 42 | 561 | 1340 | 
4 | C[C@@H]1COCCN1c1nc(-c2cnc(N)cc2C(F)F)nc(N2CCOC[C@@H]2CO)n1 | > 1000 | 28 | 471 | 524 | 
5 | CCOc1ccc2ccc(=O)oc2c1 |  |  |  |  | half-life at 5 µM [19]: 21 min; half-life at 5 µM [20]: 14 min; half-life at 5 µM [21]: 55 min; half-life at 5 µM [22]: 31 min
6 | C[C@@H]1COCCN1c1nc(-c2cnc(N)cc2C(F)F)nc(N2[C@H](C)COC[C@H]2C)n1 | > 1000 | 25 | 392 | 506 | 
7 | C[C@@H]1COCCN1c1nc(-c2cnc(N)cc2C(F)F)nc(N2C3COCC2C3)n1 | > 1000 | 73 | 407 | 1560 | 
8 | COC[C@@H]1COCCN1c1nc(-c2cnc(N)cc2C(F)F)nc(N2CCOC[C@H]2C)n1 | > 1000 | 23 | 426 | 956 | 
9 | C[C@@H]1COCCN1c1nc(-c2cnc(N)cc2C(F)F)nc(N2CCOC[C@H]2CO)n1 | > 1000 | 50 | > 1000 | 1480 | 

Now from value to compound, other results behind:

Row | Ki [1] [nM] | Ki [2] [nM] | IC50 [4] [nM] | IC50 [5] [nM] | SMILES | further results
10 | 19 | 8 |  |  | C[C@@H]1COCCN1c1nc(-c2cnc(N)cc2C(F)F)nc(N2CCOCC2)n1 | Activity [3]: Not Active
11 | 404 | 11 | 192 | 271 | C[C@@H]1COCCN1c1nc(-c2cnc(N)cc2C(F)F)nc(N2CCOCC23CCC3)n1 | 
12 | 233 | 6.4 | 136 | 200 | C[C@@H]1COCCN1c1nc(-c2cnc(N)cc2C(F)F)nc(N2[C@@H](C)COC[C@@H]2C)n1 | 
13 | 65 | 18 | 238 | 231 | CC[C@@H]1COCCN1c1nc(-c2cnc(N)cc2C(F)F)nc(N2CCOC[C@H]2C)n1 | 
14 | 63 | 67 | 241 | 248 | CC[C@H]1COCCN1c1nc(-c2cnc(N)cc2C(F)F)nc(N2CCOC[C@H]2C)n1 | 
15 | 469 | 14 | 261 | 436 | C[C@@H]1COCCN1c1nc(-c2cnc(N)cc2C(F)F)nc(N2CCOC[C@H]2C)n1 | 
16 | 33 | 11 | 137 | 173 | C[C@@H]1COCCN1c1nc(-c2cnc(N)cc2C(F)F)nc(N2CCOC[C@@H]2C)n1 | Activity [3]: Not Active
